Our source for the Activity and IC50 values is ChEMBL document CHEMBL1144753, “Inhibitors of DNA polymerase beta: activity and mechanism” (Bioorg Med Chem, 2008).

One may read the IC50 as the point on the concentration scale where inhibition reaches its midpoint. Low values mean higher potency, high ones lower potency.

Calls of active or inactive are those of the source. The calls are words filed in the database; no cut-off is given here.

The subject of test [1] is A549. As to the kind of experiment: Effect on DNA polymerase beta expression in human A549 cells at 3 uM after 48 hrs by Western blot analysis. In kind it is functional, cell-based. The essentials:
(§1)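 A549 cells grown in Ham's F12K with 10% fetal calf serum, exposed 48 h to compound. Whole-cell extracts prepared by freeze/thaw lysis, cleared at 15,000 × g. Extracts resolved on 15% SDS-PAGE, transferred to PVDF and probed with anti-human pol β antibody. Anti-β-actin served as loading control. HRP anti-goat IgG detection, followed by densitometric quantification.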

The test system of test [2] is A549. As to the kind of experiment: Inhibition of bleomycin-induced unscheduled DNA synthesis in human A549 cells at 3 uM. In kind it is functional, cell-based. The essentials: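 A549 cells (~5×10^5) treated with 10 mM bleomycin for 30 min at 37 °C. Then 10 mM hydroxyurea, 2 mM nicotinamide, 5 µCi [3H]thymidine and inhibitor added, incubated 3 h. Stopped with ice-cold saline. Cells collected and TCA-precipitated on ice 30 min for scintillation counting of incorporated label. Run in triplicate.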

The test system of test [3] is A549. As to the kind of experiment: Cytotoxicity against human A549 cells after 48 hrs by MTT assay. The settings on record: A549, 48 h. (Tetrazolium assays rely on reduction of a dye to a coloured formazan, in cell work by metabolically active cells.)
The test system of test [4] is A549. The test is described as follows: Inhibition of bleomycin-induced unscheduled DNA synthesis in human A549 cells at 6 uM. In kind it is functional, cell-based. The essentials: (§2)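 A549 cells (~5×10^5) treated with 10 mM bleomycin for 30 min at 37 °C. DMSO, 10 mM hydroxyurea, 2 mM nicotinamide, 5 μCi [3H]thymidine and inhibitor then added, triplicate flasks per concentration. Incubated 3 h, stopped with ice-cold saline. Cells pelleted and treated with ice-cold 5% TCA for 30 min; incorporated radioactivity read by scintillation counting.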

Test [5] deals with A549. As to the kind of experiment: Effect on DNA polymerase beta expression in human A549 cells at 6 uM after 48 hrs by Western blot analysis. In kind it is functional, cell-based. The essentials:
as §1
For orientation: In western blotting, separated proteins are transferred to a membrane and probed.

Test [6] concerns the target DNA polymerase beta (Rattus norvegicus) (UniProt P06766). As to the kind of experiment: Inhibition of polymerase activity of DNA polymerase beta.
Test [7] shares this target. As to the kind of experiment: Inhibition of lyase activity of DNA polymerase beta.
For test [8], the system named is A549. The test is described as follows: Inhibition of bleomycin-induced unscheduled DNA synthesis in human A549 cells at 25 uM. In kind it is functional, cell-based. The method in brief: as §2
Test [9] concerns A549. As to the kind of experiment: Effect on DNA polymerase beta expression in human A549 cells at 25 uM after 48 hrs by Western blot analysis. In kind it is functional, cell-based. The method in brief: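 A549 cells grown at 37 °C, 5% CO2 in Kaighn's F12 with 10% fetal calf serum, exposed 48 h to inhibitor at 25 μM (final DMSO <0.05%). Whole-cell extracts made by freeze/thaw, then resolved on 15% SDS-PAGE and blotted to PVDF. Probed with anti-human pol β antibody, with anti-β-actin as loading control. HRP detection; bands scanned and quantified.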

For `C=C(C)[C@@H]1CC[C@]2(C(=O)O)CC[C@]3(C)[C@H](CC[C@@H]4[C@@]5(C)CC[C@H](O)C(C)(C)[C@@H]5CC[C@]43C)[C@@H]12` [BETULINIC ACID], the result in the test on A549 [1] was inactive. Moreover, in the test with A549 [2], the outcome was Active. The half-maximal inhibitory concentration (IC50) with A549 [3] stood at 6.65 µM.
With `O=c1ccc2ccc(Oc3cc4ccc(O)cc4oc3=O)cc2o1` [EDGEWORIN], in the test on A549 [4], the outcome was Active. This compound returned an IC50 in the test on A549 [3] of 80.2 µM. In addition, the outcome in the test on A549 [5] was inactive.
Take `CC1(C)CC[C@]2(C(=O)O)CC[C@]3(C)C(=CC[C@@H]4[C@@]5(C)CC[C@H](O)C(C)(C)[C@@H]5CC[C@]43C)[C@@H]2C1` [OLEANOLIC_ACID]: the half-maximal inhibitory concentration (IC50) in test [6] is 25 µM; in test [7] it was 26.3 µM; in the test on A549 [3] it was above 100 µM. Further, the outcome in the test on A549 [8] was Active. The result in the test on A549 [9] was inactive.
On to `CC[C@H](/C=C/[C@@H](C)[C@H]1CC[C@H]2[C@@H]3CC=C4C[C@@H](O)CC[C@]4(C)[C@H]3CC[C@]12C)C(C)C` [STIGMASTEROL], for which the half-inhibitory concentration (IC50) in test [6] is above 250 µM; in [7], 60.3 µM; in the test with A549 [3], 98.2 µM. Moreover, in the test on A549 [5], the result was inactive.
